pIC50: −log10 of the molar value.
How the values were obtained:
[1] = biological target: Norepinephrine transporter (Rattus norvegicus, UniProt Q9WTR4); assay: Selectivity for the norepinephrine transporter using [3H]nisoxetine binding assay
Method in brief: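 Norepinephrine transporter binding used 8 mg frontal cortex from male Sprague–Dawley rats with 0.5 nM [3H]nisoxetine. Incubated 60 min. Nonspecific binding defined with 1 μM desipramine. Ice-cold washes through PEI-soaked GF/B filters.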

[2] = biological target: Sodium-dependent serotonin transporter (Rattus norvegicus, UniProt P31652); assay: Selectivity for the Serotonin transporter using [3H]paroxetine binding assay
Method in brief: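 Serotonin transporter binding used 1.5 mg hindbrain from male Sprague–Dawley rats with 0.2 nM [3H]paroxetine. Buffer was 50 mM Tris, 120 mM NaCl, 0.5 mM KCl, pH 7.4. Incubated 90 min at room temperature. Nonspecific binding defined with 1 μM citalopram. Ice-cold washes through PEI-soaked GF/B filters.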

[3] = biological target: T1, Sodium-dependent dopamine transporter (Rattus norvegicus, UniProt P23977); assay: Inhibitory potency against [3H]DA uptake […]
Method in brief: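 Rat striatal S1 fraction (CO2-anesthetized rats) diluted in Krebs-phosphate buffer (pH 7.4, O2/CO2-equilibrated, with pargyline and ascorbate). Preincubated with drug 10 min at 37 °C, then [3H]DA for 2.0 min. Nonspecific uptake measured at 0 °C. Stopped with chilled buffer and GF/C filtration, then scintillation counting. IC50 from usually five concentrations, each in duplicate.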

[4] = biological target: T1, Sodium-dependent dopamine transporter; assay: Inhibitory potency against dopamine (DA) transporter using [3H]WIN-35428 (WIN-) binding assay.
[5] = biological target: Monoamine transporters; serotonin & dopamine (Rattus norvegicus) (UniProt P31652+P23977); assay: Ratio of IC50 of 5-HT (serotonin transporter) to IC50 of DA (dopamine transporter); assay type: protein assay
[6] = biological target: Monoamine transporters; Norepininephrine & dopamine (Rattus norvegicus) (UniProt P23977+Q9WTR4); assay: Ratio of IC50 of NE (norepinephrine transporter) to IC50 of DA (dopamine transporter); assay type: protein assay

Chain of Sodium-dependent serotonin transporter (P31652 whole entry): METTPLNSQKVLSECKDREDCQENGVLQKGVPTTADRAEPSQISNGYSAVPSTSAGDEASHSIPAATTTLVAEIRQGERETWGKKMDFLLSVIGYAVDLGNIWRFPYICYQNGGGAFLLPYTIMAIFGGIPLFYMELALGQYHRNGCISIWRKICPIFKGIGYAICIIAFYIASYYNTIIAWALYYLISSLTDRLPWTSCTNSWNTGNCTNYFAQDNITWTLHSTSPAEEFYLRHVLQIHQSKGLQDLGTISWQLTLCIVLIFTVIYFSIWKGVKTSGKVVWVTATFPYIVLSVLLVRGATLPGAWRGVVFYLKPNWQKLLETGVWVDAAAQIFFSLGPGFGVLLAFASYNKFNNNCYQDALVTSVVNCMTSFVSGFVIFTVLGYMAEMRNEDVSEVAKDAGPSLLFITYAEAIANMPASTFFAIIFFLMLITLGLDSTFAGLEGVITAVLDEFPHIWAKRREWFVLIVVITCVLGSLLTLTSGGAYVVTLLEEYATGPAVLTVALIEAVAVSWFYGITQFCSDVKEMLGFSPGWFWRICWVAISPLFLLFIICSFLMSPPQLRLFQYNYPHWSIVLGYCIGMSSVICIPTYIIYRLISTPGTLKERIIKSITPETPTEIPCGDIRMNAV
Chain of Norepinephrine transporter (Q9WTR4 whole entry): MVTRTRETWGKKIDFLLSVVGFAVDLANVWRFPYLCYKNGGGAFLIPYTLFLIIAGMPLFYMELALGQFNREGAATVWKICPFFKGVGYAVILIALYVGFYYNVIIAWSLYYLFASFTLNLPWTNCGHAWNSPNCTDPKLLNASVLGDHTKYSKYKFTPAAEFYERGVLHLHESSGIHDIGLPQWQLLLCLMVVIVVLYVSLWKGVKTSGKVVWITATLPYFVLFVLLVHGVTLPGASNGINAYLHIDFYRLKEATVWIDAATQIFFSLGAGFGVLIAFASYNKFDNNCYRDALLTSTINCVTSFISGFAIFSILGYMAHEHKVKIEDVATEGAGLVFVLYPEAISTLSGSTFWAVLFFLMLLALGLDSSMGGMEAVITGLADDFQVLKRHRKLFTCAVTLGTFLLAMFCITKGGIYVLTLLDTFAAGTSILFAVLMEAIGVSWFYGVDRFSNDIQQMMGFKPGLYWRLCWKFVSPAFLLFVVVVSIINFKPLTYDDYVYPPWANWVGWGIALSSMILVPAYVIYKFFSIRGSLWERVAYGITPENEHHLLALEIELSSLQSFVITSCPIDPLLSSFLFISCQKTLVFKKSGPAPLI
Chain of Monoamine transporters; serotonin & dopamine (Rattus norvegicus) (P23977 whole entry, looked up): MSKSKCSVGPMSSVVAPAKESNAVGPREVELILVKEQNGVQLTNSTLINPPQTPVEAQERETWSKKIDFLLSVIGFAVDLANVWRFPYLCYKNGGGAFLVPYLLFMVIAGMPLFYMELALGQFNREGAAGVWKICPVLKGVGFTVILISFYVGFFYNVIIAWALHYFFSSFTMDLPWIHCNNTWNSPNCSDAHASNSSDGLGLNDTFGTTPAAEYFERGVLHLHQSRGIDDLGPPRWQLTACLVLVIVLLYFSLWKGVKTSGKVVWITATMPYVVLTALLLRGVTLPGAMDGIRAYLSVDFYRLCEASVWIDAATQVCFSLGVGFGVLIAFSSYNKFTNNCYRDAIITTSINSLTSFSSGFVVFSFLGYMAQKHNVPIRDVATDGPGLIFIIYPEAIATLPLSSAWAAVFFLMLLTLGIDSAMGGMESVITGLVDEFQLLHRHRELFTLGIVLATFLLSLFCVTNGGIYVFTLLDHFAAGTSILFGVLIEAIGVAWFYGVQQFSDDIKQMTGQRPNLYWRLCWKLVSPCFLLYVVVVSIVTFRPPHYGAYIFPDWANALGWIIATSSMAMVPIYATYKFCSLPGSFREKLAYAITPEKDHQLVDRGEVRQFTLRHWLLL
Chain of Monoamine transporters; serotonin & dopamine (Rattus norvegicus) (P31652 whole entry, looked up): as the sequence (P31652 whole entry) above
T1 sequence (P23977 whole entry): as the sequence (P23977 whole entry, looked up) above

`CN(C)CC1C2CCC(CC2)C1c1ccc(Cl)c(Cl)c1` (stereo not drawn) was tested, and the pIC50 [1] was 7.02 and the pIC50 [2] was 6.58.

In the case of `CN(C)C1C2CCC(CC2=O)C1c1ccccc1` (stereo in doubt; 6) [listing 1 of 2 here], the pIC50 [3] was 5.04, the pIC50 [4] was 5.40 and the pIC50 [1] was 5.39. The pIC50 [2] was 4.50.

Molecule `CN(C)C1C2CCC(CC2=O)C1c1ccccc1` (stereo in doubt; 6) [listing 2 of 2 here] has a Ratio [5] of 7.8 and a Ratio [6] of 1.

In the case of `CN(C)C1C2CCC(CC2O)C1c1ccccc1` (stereo in doubt; 7) [listing 1 of 2 here], the pIC50 [3] was 5.35, the pIC50 [4] was 5.75 and the pIC50 [1] was 5.82. It also gave a pIC50 [2] of 5.08.

`CN(C)C1C2CCC(CC2O)C1c1ccccc1` (stereo in doubt; 7) [listing 2 of 2 here] was tested, and the Ratio [5] was 4.7 and the Ratio [6] was 0.85.

Work on `CN(C)C1C2CCC(CC2O)C1c1ccccc1` (stereo in doubt; 8) [listing 1 of 2 here] yielded a pIC50 [3] of 5.55, a pIC50 [4] of 5.69 and a pIC50 [1] of 5.14. It also gave a pIC50 [2] of 4.66.

`CN(C)C1C2CCC(CC2O)C1c1ccccc1` (stereo in doubt; 8) [listing 2 of 2 here] gave a Ratio [5] of 11 and a Ratio [6] of 3.5.

`CC(=O)OC1CC2CCC1C(N(C)C)C2c1ccccc1` (stereo in doubt; 9) [listing 1 of 2 here] was tested, and the pIC50 [3] was 5.31, the pIC50 [4] was 5.27 and the pIC50 [1] was 6.27. The pIC50 [2] was 5.61.

With `CC(=O)OC1CC2CCC1C(N(C)C)C2c1ccccc1` (stereo in doubt; 9) [listing 2 of 2 here] the Ratio [5] was 0.46 and the Ratio [6] was 0.1.

For `CC(=O)OC1CC2CCC1C(N(C)C)C2c1ccccc1` (stereo in doubt; 10) [listing 1 of 2 here], the pIC50 [3] was 4.59, the pIC50 [4] was 4.91 and the pIC50 [1] was 4.26. The pIC50 [2] was 3.75.

In the case of `CC(=O)OC1CC2CCC1C(N(C)C)C2c1ccccc1` (stereo in doubt; 10) [listing 2 of 2 here], the Ratio [5] was 14 and the Ratio [6] was 4.5.

In the case of `CN(C)C1C2CCC(CC2OC(=O)c2ccccc2)C1c1ccccc1` (stereo in doubt; 11) [listing 1 of 2 here], the pIC50 [3] was 6.43, the pIC50 [4] was 6.45 and the pIC50 [1] was 6.65. The pIC50 [2] was 7.28.

Molecule `CN(C)C1C2CCC(CC2OC(=O)c2ccccc2)C1c1ccccc1` (stereo in doubt; 11) [listing 2 of 2 here] has a Ratio [5] of 0.15 and a Ratio [6] of 0.65.

In the case of `CN(C)C1C2CCC(CC2OC(=O)c2ccccc2)C1c1ccccc1` (stereo in doubt; 12) [listing 1 of 2 here], the pIC50 [3] was 6.16, the pIC50 [4] was 6.57 and the pIC50 [1] was 5.83. The pIC50 [2] was 4.95.

`CN(C)C1C2CCC(CC2OC(=O)c2ccccc2)C1c1ccccc1` (stereo in doubt; 12) [listing 2 of 2 here] showed a Ratio [5] of 41 and a Ratio [6] of 5.4.

In the case of `CN(C)C1C2CCC(CC2=O)C1c1ccccc1` (stereo in doubt; 13) [listing 1 of 2 here], the pIC50 [3] was 4.61, the pIC50 [4] was 4.99 and the pIC50 [1] was 4.97. It also gave a pIC50 [2] of 4.21.

With `CN(C)C1C2CCC(CC2=O)C1c1ccccc1` (stereo in doubt; 13) [listing 2 of 2 here] the Ratio [5] was 5.9 and the Ratio [6] was 1.

Molecule `CN(C)C1C2CCC(CC2O)C1c1ccccc1` (stereo in doubt; 14) [listing 1 of 2 here] has a pIC50 [3] of 4.96, a pIC50 [4] of 5.15 and a pIC50 [1] of 5.11. It also gave a pIC50 [2] of 4.91.

`CN(C)C1C2CCC(CC2O)C1c1ccccc1` (stereo in doubt; 14) [listing 2 of 2 here] was tested, and the Ratio [5] was 1.7 and the Ratio [6] was 1.1.

For `CN(C)C1C2CCC(CC2O)C1c1ccccc1` (stereo in doubt; 15) [listing 1 of 2 here], the pIC50 [3] was 4.64, the pIC50 [4] was 5.00 and the pIC50 [1] was 4.46. The pIC50 [2] was less than 4.00.

`CN(C)C1C2CCC(CC2O)C1c1ccccc1` (stereo in doubt; 15) [listing 2 of 2 here] gave a Ratio [5] greater than 10 and a Ratio [6] of 3.5.

`CC(=O)OC1CC2CCC1C(N(C)C)C2c1ccccc1` (stereo in doubt; 16) [listing 1 of 2 here] showed a pIC50 [3] of 4.79, a pIC50 [4] of 4.87 and a pIC50 [1] of 4.98. For the same molecule, the pIC50 [2] was 5.32.

Molecule `CC(=O)OC1CC2CCC1C(N(C)C)C2c1ccccc1` (stereo in doubt; 16) [listing 2 of 2 here] has a Ratio [5] of 0.35 and a Ratio [6] of 0.76.

`CC(=O)OC1CC2CCC1C(N(C)C)C2c1ccccc1` (stereo in doubt; 17) [listing 1 of 2 here] was tested, and the pIC50 [3] was 4.12, the pIC50 [4] was 4.34 and the pIC50 [1] was 4.33. The pIC50 [2] was 4.64.

Molecule `CC(=O)OC1CC2CCC1C(N(C)C)C2c1ccccc1` (stereo in doubt; 17) [listing 2 of 2 here] has a Ratio [5] of 0.5 and a Ratio [6] of 1.

`CN(C)C1C2CCC(CC2OC(=O)c2ccccc2)C1c1ccccc1` (stereo in doubt; 18) [listing 1 of 2 here] showed a pIC50 [3] of 5.32, a pIC50 [4] of 5.66 and a pIC50 [1] of 5.13. For the same molecule, the pIC50 [2] was 6.12.

In the case of `CN(C)C1C2CCC(CC2OC(=O)c2ccccc2)C1c1ccccc1` (stereo in doubt; 18) [listing 2 of 2 here], the Ratio [5] was 0.35 and the Ratio [6] was 3.4.

In the case of `CN(C)C1C2CCC(CC2OC(=O)c2ccccc2)C1c1ccccc1` (stereo in doubt; 19) [listing 1 of 2 here], the pIC50 [3] was 5.08, the pIC50 [4] was 5.64 and the pIC50 [1] was 5.38. The pIC50 [2] was 5.73.

Work on `CN(C)C1C2CCC(CC2OC(=O)c2ccccc2)C1c1ccccc1` (stereo in doubt; 19) [listing 2 of 2 here] yielded a Ratio [5] of 0.83 and a Ratio [6] of 1.8.

In the case of `COC(=O)[C@H](c1ccccc1)[C@H]1CCCCN1` [DEXMETHYLPHENIDATE], the pIC50 [1] was 6.00 and the pIC50 [2] was 3.65.

— ChEMBL document CHEMBL1132481 (J Med Chem, 1999)
